What follows are compounds tested against Melanin-concentrating hormone receptor 2 (Homo sapiens) (UniProt Q969V1) (assay: Binding affinity to human MCHR2 assessed as inhibition of MCH-mediated calcium ion influx by FLIPR assay).
Assay type: functional

Chain of Melanin-concentrating hormone receptor 2 (Homo sapiens) (Q969V1 whole entry): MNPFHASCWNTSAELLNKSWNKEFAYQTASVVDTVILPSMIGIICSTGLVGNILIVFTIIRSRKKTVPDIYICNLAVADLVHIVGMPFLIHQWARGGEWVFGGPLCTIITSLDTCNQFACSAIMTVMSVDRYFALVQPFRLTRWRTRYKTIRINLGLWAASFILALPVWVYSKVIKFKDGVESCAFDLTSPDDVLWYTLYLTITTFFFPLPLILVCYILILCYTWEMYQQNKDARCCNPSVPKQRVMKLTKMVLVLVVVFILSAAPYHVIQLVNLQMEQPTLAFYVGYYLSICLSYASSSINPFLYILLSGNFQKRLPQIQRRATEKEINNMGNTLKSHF

Compound | Activity [µM]
N#Cc1ccccc1-c1ccc(C(=C2CCN(CC3CC3)CC2)c2nc3cc(C(F)(F)F)c(F)cc3[nH]2)cc1 | > 3
N#Cc1cncc(-c2ccc(C(=C3CCN(CC4CC4)CC3)c3nc4cc(C(F)(F)F)c(F)cc4[nH]3)cc2)c1 | > 3
CS(=O)(=O)c1cccc(-c2ccc(C(=C3CCN(CC4CC4)CC3)c3nc4cc(F)c(C(F)(F)F)cc4[nH]3)cc2)c1 | > 3
N#Cc1cccc(-c2ccc(C3(c4nc5cc(C(F)(F)F)c(F)cc5[nH]4)CC34CCN(CC3CC3)CC4)cc2)c1 (configuration not stated) | > 3
N#Cc1cccc(-c2ccc(C3(c4nc5cc(C(F)(F)F)c(F)cc5[nH]4)CC34CCNCC4)cc2)c1 (configuration not stated) | > 3
N#Cc1cccc(-c2ccc(C3(c4nc5cc(F)c(C(F)(F)F)cc5[nH]4)CC34CCN(CC(=O)O)CC4)cc2)c1 (configuration not stated) | > 3
N#Cc1cccc(-c2ccc(C(=C3CCN(C(=O)C4CC4)CC3)c3nc4cc(C(F)(F)F)c(F)cc4[nH]3)cc2)c1 | > 3
N#Cc1cccc(-c2ccc(C(=C3CCN(CCO)CC3)c3nc4cc(F)c(C(F)(F)F)cc4[nH]3)cc2)c1 | > 3
CN(C)S(=O)(=O)N1CCC(=C(c2ccc(-c3cccc(C#N)c3)cc2)c2nc3cc(F)c(C(F)(F)F)cc3[nH]2)CC1 | > 3
Fc1cc2[nH]c(C(=C3CCN(CC4CC4)CC3)c3ccc(-c4cncnc4)cc3)nc2cc1C(F)(F)F | > 3
Oc1ccc(-c2ccc(C(=C3CCN(CC4CC4)CC3)c3nc4cc(F)c(C(F)(F)F)cc4[nH]3)cc2)cn1 | > 3
N#Cc1cccc(-c2ccc(C(=C3CCN(CC4CC4)CC3)c3nc4cc(Cl)cc(Cl)c4[nH]3)cc2)c1 | > 3
CCN(CC)C(=O)N1CCC2(CC1)CC2(c1ccc(-c2cccc(C#N)c2)cc1)c1nc2cc(F)c(C(F)(F)F)cc2[nH]1 (configuration not stated) | > 3
N#Cc1cccc(-c2ccc(C3(c4nc5cc(C(F)(F)F)c(F)cc5[nH]4)CC34CCN(Cc3ccccc3)CC4)cc2)c1 (configuration not stated) | > 3
N#CCc1cccc(-c2ccc(C(=C3CCN(CC4CC4)CC3)c3nc4cc(C(F)(F)F)c(F)cc4[nH]3)cc2)c1 | > 3
N#Cc1cccc(-c2ccc(C(=C3CCN(Cc4nccs4)CC3)c3nc4cc(C(F)(F)F)c(F)cc4[nH]3)cc2)c1 | > 3

Each compound was assayed against Melanin-concentrating hormone receptor 1 (Homo sapiens, UniProt Q99705) (assay: Binding affinity to human MCHR1 by radioligand binding assay).
Chain of Melanin-concentrating hormone receptor 1 (Q99705 whole entry): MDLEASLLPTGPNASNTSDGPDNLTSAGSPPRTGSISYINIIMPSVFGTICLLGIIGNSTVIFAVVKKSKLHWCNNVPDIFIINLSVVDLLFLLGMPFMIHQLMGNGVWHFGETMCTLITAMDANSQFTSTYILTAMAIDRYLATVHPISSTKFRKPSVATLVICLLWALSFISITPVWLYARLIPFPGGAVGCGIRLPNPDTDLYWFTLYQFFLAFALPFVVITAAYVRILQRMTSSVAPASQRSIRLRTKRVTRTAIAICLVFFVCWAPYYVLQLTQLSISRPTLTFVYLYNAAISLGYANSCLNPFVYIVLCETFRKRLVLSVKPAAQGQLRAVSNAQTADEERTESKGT

Compound | Ki [nM]
N#Cc1c[nH]c(=O)c(-c2ccc(C(=C3CCN(CC4CC4)CC3)c3nc4cc(C(F)(F)F)c(F)cc4[nH]3)cc2)c1 | 99
Cn1cccc1C(=O)N1CCC(=C(c2ccc(-c3cccc(C#N)c3)cc2)c2nc3cc(C(F)(F)F)c(F)cc3[nH]2)CC1 | 10.1
N#Cc1cccc(-c2ccc(C(=C3CCN(CC(N)=O)CC3)c3nc4cc(C(F)(F)F)c(F)cc4[nH]3)cc2)c1 | 15.5
N#Cc1ccccc1-c1ccc(C(=C2CCN(CC3CC3)CC2)c2nc3cc(C(F)(F)F)c(F)cc3[nH]2)cc1 | 464
N#Cc1cncc(-c2ccc(C(=C3CCN(CC4CC4)CC3)c3nc4cc(C(F)(F)F)c(F)cc4[nH]3)cc2)c1 | 10.3
N#Cc1cccc(-c2ccc(C(=C3CCN(CCO)CC3)c3nc4cc(C(F)(F)F)c(F)cc4[nH]3)cc2)c1 | 7.2
N#Cc1cccc(-c2ccc(C3(c4nc5cc(F)c(C(F)(F)F)cc5[nH]4)CC34CCN(CC(=O)O)CC4)cc2)c1 (configuration not stated) | 41
N#Cc1cccc(-c2ccc(C(=C3CCN(C(=O)C4CC4)CC3)c3nc4cc(C(F)(F)F)c(F)cc4[nH]3)cc2)c1 | 31
CN(C)S(=O)(=O)N1CCC(=C(c2ccc(-c3cccc(C#N)c3)cc2)c2nc3cc(F)c(C(F)(F)F)cc3[nH]2)CC1 | 64
Oc1ccc(-c2ccc(C(=C3CCN(CC4CC4)CC3)c3nc4cc(F)c(C(F)(F)F)cc4[nH]3)cc2)cn1 | 174
N#Cc1cccc(-c2ccc(C(=C3CCN(CC4CC4)CC3)c3nc4cc(Cl)cc(Cl)c4[nH]3)cc2)c1 | 87
CCN(CC)C(=O)N1CCC2(CC1)CC2(c1ccc(-c2cccc(C#N)c2)cc1)c1nc2cc(F)c(C(F)(F)F)cc2[nH]1 (configuration not stated) | 221
N#CCc1cccc(-c2ccc(C(=C3CCN(CC4CC4)CC3)c3nc4cc(C(F)(F)F)c(F)cc4[nH]3)cc2)c1 | 26
NC(=O)c1cccc(-c2ccc(C(=C3CCN(CC4CC4)CC3)c3nc4cc(C(F)(F)F)c(F)cc4[nH]3)cc2)c1 | 77
N#Cc1cccc(-c2ccc(C(=C3CCN(Cc4nccs4)CC3)c3nc4cc(C(F)(F)F)c(F)cc4[nH]3)cc2)c1 | 45

Each compound was assayed against Melanin-concentrating hormone receptor 1 (Mus musculus) (UniProt Q8JZL2) (assay: Inhibition of MCH-ADO binding to mouse brain at 30 mg/kg, po after 6 hrs).
Assay type: functional, organism-based
Parameters: dose 30 mg/kg
Outline: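 Mouse ex vivo receptor binding after a single 30 mg/kg oral dose: MCH-ADO binding was measured at 6 h and 24 h post-dose and expressed as percent inhibition relative to vehicle controls, mean ± SEM, n = 3.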

Chain of Melanin-concentrating hormone receptor 1 (Mus musculus) (Q8JZL2 whole entry): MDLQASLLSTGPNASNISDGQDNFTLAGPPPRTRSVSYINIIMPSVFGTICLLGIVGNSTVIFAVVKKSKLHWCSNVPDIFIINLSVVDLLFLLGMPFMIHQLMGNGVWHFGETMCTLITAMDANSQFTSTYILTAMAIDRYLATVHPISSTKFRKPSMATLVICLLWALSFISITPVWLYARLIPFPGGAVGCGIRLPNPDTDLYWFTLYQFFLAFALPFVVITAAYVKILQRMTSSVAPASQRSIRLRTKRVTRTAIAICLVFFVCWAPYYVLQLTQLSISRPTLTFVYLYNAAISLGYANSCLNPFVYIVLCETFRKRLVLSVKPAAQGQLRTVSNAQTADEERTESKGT

Compound | inhibition [%]
N#Cc1cccc(-c2ccc(C3(c4nc5cc(C(F)(F)F)c(F)cc5[nH]4)CC34CCN(CC3CC3)CC4)cc2)c1 (configuration not stated) | 74
